The structures appear in SMILES notation.

As a reminder, the ED50 is the dose that gives a 50% effect, or the effect in half of the subjects. A lower ED50 goes with greater potency. As a reminder, the EC50 is the concentration at which the effect is half-maximal. One may read the Inhibition as the drop in the measured response relative to a control, in per cent.

Assay [1] can be described thus: Selectivity ratio between cytotoxicity to antimalarial activity was determined. The assay is classed as functional.
Assay [2] concerns Plasmodium berghei. As to the kind of experiment: (§1) In vivo effective dose for antimalarial activity by intraperitoneal dose. The assay is classed as functional. As to conditions: ip. The procedure, abridged:
(§2)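 Mice infected with P. berghei were dosed intraperitoneally or orally, in groups of five, once daily on days 0–3. Compounds were given at various concentrations in distilled water or olive oil. Parasitemia was measured on day 4, the day after the last dose. ED50 and ED90 were derived by a previously reported protocol.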

Assay [3] relates to Plasmodium berghei. The description is as §1. The assay is classed as functional. As to conditions: ip. In short, it runs like this: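 P. berghei-infected mice, five per group. Test agents were prepared at various concentrations in distilled water or olive oil and given intraperitoneally once daily on days 0–3. Parasitemia was measured on day 4, the day after the last dose, and effective doses were derived by a previously reported protocol.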
This is another data set of the same source.

The next assay relates to Plasmodium falciparum. As to the kind of experiment: In vitro antimalarial activity against Plasmodium falciparum FCR3. The assay is classed as functional, organism-based.
Another assay deals with FM3A. As to the kind of experiment: Cytotoxicity against FM3A mouse mammary cells. The assay is classed as functional, cell-based.
The test system of assay [4] is Plasmodium berghei. As to the kind of experiment: In vivo effective dose for antimalarial activity by peroral dose. The assay is classed as functional. The following applies: po. In short, it runs like this:
as §2

In assay [5] the test system is Plasmodium berghei. As to the kind of experiment: In vivo antimalarial activity at >100mg/kg intraperitoneal dose. The assay is classed as functional.

For the compound `CC1(C)[C@@H](n2cnc3ccccc3c2=O)C(=O)C[C@@H]2[C@@H](O)CCCN21`, the Ratio in assay [1] is reported as 238. The same compound yielded an ED90 in the assay on Plasmodium berghei [2] of 6.6 mg/kg. In the assay with Plasmodium berghei [3], the 50% effect level (ED50) was put at a dose of 2.5 mg/kg.

In the case of `O=C(C[C@H]1NCCC[C@@H]1O)Cn1c(=O)[nH]c2ccccc2c1=O`, the Ratio in assay [1] is >13. Besides, the EC50 was 6600 nM in the assay on Plasmodium falciparum and > 85 µM in the assay with FM3A.

For the compound `O=C(C[C@H]1NC(=O)CC[C@@H]1O)Cn1cnc2ccccc2c1=O`, the EC50 with Plasmodium falciparum is > 52000 nM; in the assay on FM3A, > 52 µM.

Take `O=c1c2cc(O)ccc2ncn1CC1(O)C[C@@H]2NCCC[C@@H]2O1` (stereo not given in full): the Ratio in assay [1] came out at 10741. The EC50 came out at 0.27 nM in the assay with Plasmodium falciparum and 29 µM in the assay with FM3A. In addition, in the assay with Plasmodium berghei [2], the ED90 came to 37 mg/kg. In the assay on Plasmodium berghei [3], the ED50 stood at 6 mg/kg.

`O=C(C[C@H]1NCCC[C@@H]1O)Cn1cnc2ccc(O)cc2c1=O`: the figures for the ED50 in the assay with Plasmodium berghei [4] and in the assay with Plasmodium berghei [3] were 15 mg/kg and 0.6 mg/kg, respectively. Further, the results for the ED90 with Plasmodium berghei [4] and with Plasmodium berghei [2] were 27 mg/kg and 5.2 mg/kg, respectively. In addition, in assay [1], the Ratio is recorded as 123. Moreover, the EC50 came out at 2.2 nM in the assay with Plasmodium falciparum and 0.27 µM in the assay with FM3A.

Consider `O=c1c2ccccc2ncn1CC1(O)C[C@@H]2NCC[C@H](O)[C@@H]2O1` (stereo not given in full), for which the Ratio in assay [1] came to 167. In addition, the EC50 in the assay with Plasmodium falciparum is 150 nM; with FM3A it was 0.25 µM.

As to `O=C(C[C@H]1NCC[C@H](O)[C@@H]1O)Cn1cnc2ccccc2c1=O`, the ED50 with Plasmodium berghei [4] is 8 mg/kg; in the assay with Plasmodium berghei [3], 2.4 mg/kg. The values for the ED90 in the assay on Plasmodium berghei [4] and in the assay with Plasmodium berghei [2] were 23 mg/kg and 8.3 mg/kg, respectively. The Ratio in assay [1] stood at 1636. For the same compound, the EC50 with Plasmodium falciparum was found to be 22 nM; in the assay with FM3A, 36 µM.

Take `O=C(C[C@@H]1NCCC[C@H]1O)Cn1cnc2ccccc2c1=O` (single isomer, unassigned) [FEBRIFUGINE]: in assay [1], the Ratio is on record as 243. Also, the ED90 in the assay on Plasmodium berghei [2] was determined as 1.5 mg/kg. In the assay with Plasmodium berghei [3], the ED50 was determined as 0.3 mg/kg.

As to `C[C@@H]1CC[C@H]2[C@@H](C)C(=O)O[C@@H]3O[C@@]4(C)CC[C@@H]1[C@]32OO4` [ARTEMISININ], the ED50 with Plasmodium berghei [4] is 3 mg/kg; with Plasmodium berghei [3], 2 mg/kg. Besides, the ED90 in the assay with Plasmodium berghei [4] was found to be 8 mg/kg; in the assay with Plasmodium berghei [2], 3.3 mg/kg. Moreover, the Ratio in assay [1] was found to be 1000.

For `CCN(CC)CCCC(C)Nc1ccnc2cc(Cl)ccc12` (stereo not given) [CHLOROQUINE], the ED50 with Plasmodium berghei [4] stood at 32 mg/kg; in the assay on Plasmodium berghei [3] it was 5.4 mg/kg. Also, the ED90 with Plasmodium berghei [4] turned out to be 89 mg/kg; in the assay with Plasmodium berghei [2], 13 mg/kg.

Take `O=c1c2ccccc2ncn1CC1(O)C[C@@H]2NCCC[C@@H]2O1` (stereo not given in full) [ISOFEBRIFUGINE]: the Inhibition with Plasmodium berghei [5] amounted to 70%. Further, the Ratio in assay [1] was determined as 53. Further, the ED50 in the assay on Plasmodium berghei [3] worked out at 79 mg/kg.

The record behind these values is ChEMBL document CHEMBL1145118, “Metabolites of febrifugine and its synthetic analogue by mouse liver S9 and their antimalarial activity against Plasmodium malaria parasite” (J Med Chem, 2003).
